Columns and labels:
Type in all cases: functional
[1] = tested on: OVCAR-3; assay: Growth inhibition of human OVCAR3 cells after 48 hrs by sulforhodamine B assay; conditions: OVCAR-3, 48 h, read-out: LD50 (the source's name)
[2] = tested on: K562; assay: Growth inhibition of human K562 cells assessed as cell growth at 10 '-5 M after 48 hrs by sulforhodamine B assay; conditions: K562, 48 h, read-out: Activity
[3] = tested on: ACHN; assay: Growth inhibition of human ACHN cells assessed as cell growth at 10 '-4 M after 48 hrs by sulforhodamine B assay; conditions: read-out: Activity
Method in brief: (§1)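 Percent growth at each of the five concentrations of the 48 h continuous-exposure NCI SRB screen. Drug stocks were in DMSO at 400× the top final concentration and diluted in medium with gentamicin. Growth was calculated as [(Ti-Tz)/(C-Tz)]×100 when Ti ≥ Tz, or [(Ti-Tz)/Tz]×100 when Ti < Tz. Tz plates were fixed at drug addition; untreated wells served as control. Absorbance was read at 515 nm.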

[4] = tested on: HT-29; assay: Growth inhibition of human HT-29 cells assessed as cell growth at 10 '-4 M after 48 hrs by sulforhodamine B assay; conditions: HT-29, 48 h, read-out: Activity
[5] = tested on: MDA-MB-231; assay: Growth inhibition of human MDA-MB-231 cells after 48 hrs by sulforhodamine B assay; conditions: MDA-MB-231, 48 h
Method in brief: (§2)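 NCI 60-cell-line five-dose screen. Cells were plated at 5,000–40,000/well by doubling time and grown 24 h at 37 °C, 5% CO2. Time-zero plates were TCA-fixed. Drug from DMSO stock was tested at 0.01, 0.1, 1, 10 and 100 µM final for 48 h continuous exposure. Read-out was SRB at 515 nm. GI50 is the concentration giving 50% reduction in net protein increase versus untreated control.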

[6] = tested on: OVCAR-8; assay: Growth inhibition of human OVCAR8 cells assessed as cell growth at 10 '-4 M after 48 hrs by sulforhodamine B assay; conditions: OVCAR-8, 48 h, read-out: Activity
[7] = tested on: 786-0; assay: Growth inhibition of human 786-0 cells assessed as cell growth at 10 '-5 M after 48 hrs by sulforhodamine B assay; conditions: 786-0, 48 h, read-out: Activity; method in brief: as §1
[8] = tested on: Malme-3M; assay: Growth inhibition of human MALME-3M cells assessed as cell growth at 10 '-8 M after 48 hrs by sulforhodamine B assay; conditions: read-out: Activity
[9] = tested on: COLO 205; assay: Growth inhibition of human COLO205 cells assessed as cell growth at 10 '-6 M after 48 hrs by sulforhodamine B assay; conditions: COLO 205, 48 h, read-out: Activity
Method in brief: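 In the same five-dose SRB screen (48 h, 37 °C, 5% CO2), percentage growth was computed at each concentration from time-zero (Tz), control (C) and treated (Ti) absorbances. The formula was [(Ti−Tz)/(C−Tz)]×100 when Ti ≥ Tz, or [(Ti−Tz)/Tz]×100 when Ti < Tz.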

[10] = tested on: NCI-H522; assay: Growth inhibition of human NCI-H522 cells assessed as cell growth at 10 '-8 M after 48 hrs by sulforhodamine B assay; conditions: NCI-H522, 48 h, read-out: Activity
[11] = tested on: SF-268; assay: Growth inhibition of human SF268 cells assessed as cell growth at 10 '-8 M after 48 hrs by sulforhodamine B assay; conditions: SF-268, 48 h, read-out: Activity
[12] = tested on: TK-10; assay: Growth inhibition of human TK10 cells assessed as cell growth at 10 '-8 M after 48 hrs by sulforhodamine B assay; conditions: TK-10, 48 h, read-out: Activity
[13] = tested on: SNB-19; assay: Growth inhibition of human SNB19 cells assessed as cell growth at 10 '-6 M after 48 hrs by sulforhodamine B assay; conditions: SNB-19, 48 h, read-out: Activity
[14] = Growth inhibition of human Hs 578T cells assessed as cell growth at 10 '-5 M after 48 hrs by sulforhodamine B assay; conditions: read-out: Activity
[15] = tested on: MCF7; assay: Growth inhibition of human MCF7 cells assessed as growth inhibition at 10 uM after 48 hrs by sulforhodamine B assay; conditions: MCF7, 48 h, read-out: GI
[16] = tested on: HOP-92; assay: Growth inhibition of human HOP92 cells assessed as cell growth at 10 '-8 M after 48 hrs by sulforhodamine B assay; conditions: HOP-92, 48 h, read-out: Activity
[17] = tested on: U-251; assay: Growth inhibition of human U251 cells assessed as cell growth at 10 '-6 M after 48 hrs by sulforhodamine B assay; conditions: U-251, 48 h, read-out: Activity
[18] = tested on: OVCAR-3; assay: Growth inhibition of human OVCAR3 cells assessed as cell growth at 10 '-4 M after 48 hrs by sulforhodamine B assay; conditions: OVCAR-3, 48 h, read-out: Activity
[19] = tested on: MDA-MB-468; assay: Growth inhibition of human MDA-MB-468 cells after 48 hrs by sulforhodamine B assay; conditions: MDA-MB-468, 48 h; method in brief: as §2
[20] = tested on: UO-31; assay: Growth inhibition of human UO31 cells assessed as cell growth at 10 '-5 M after 48 hrs by sulforhodamine B assay; conditions: UO-31, 48 h, read-out: Activity
[21] = tested on: SF-295; assay: Growth inhibition of human SF295 cells assessed as cell growth at 10 '-5 M after 48 hrs by sulforhodamine B assay; conditions: SF-295, 48 h, read-out: Activity
[22] = tested on: SN12C; assay: Growth inhibition of human SN12C cells assessed as cell growth at 10 '-8 M after 48 hrs by sulforhodamine B assay; conditions: read-out: Activity
[23] = tested on: HOP-62; assay: Growth inhibition of human HOP62 cells assessed as growth inhibition at 10 uM after 48 hrs by sulforhodamine B assay; conditions: HOP-62, 48 h, read-out: GI
[24] = tested on: A498; assay: Growth inhibition of human A498 cells assessed as cell growth at 10 '-7 M after 48 hrs by sulforhodamine B assay; conditions: A498, 48 h, read-out: Activity; method in brief: as §1
[25] = Growth inhibition of human EKVX cells assessed as growth inhibition at 10 uM after 48 hrs by sulforhodamine B assay; conditions: read-out: GI
[26] = tested on: NCI-H226; assay: Growth inhibition of human NCI-H226 cells assessed as growth inhibition at 10 uM after 48 hrs by sulforhodamine B assay; conditions: NCI-H226, 48 h, read-out: GI
[27] = tested on: RXF 393; assay: Growth inhibition of human RXF393 cells after 48 hrs by sulforhodamine B assay; conditions: RXF 393, 48 h
[28] = tested on: DU-145; assay: Growth inhibition of human DU145 cells assessed as cell growth at 10 '-4 M after 48 hrs by sulforhodamine B assay; conditions: DU-145, 48 h, read-out: Activity
[29] = tested on: HCT-15; assay: Growth inhibition of human HCT15 cells assessed as cell growth at 10 '-5 M after 48 hrs by sulforhodamine B assay; conditions: HCT-15, 48 h, read-out: Activity
[30] = tested on: LOX IMVI; assay: Growth inhibition of human LOXIMVI cells assessed as cell growth at 10 '-8 M after 48 hrs by sulforhodamine B assay; conditions: read-out: Activity
[31] = read-out: LD50 (the source's name)

## Cc1cc(=O)oc2cc(OCCn3c(C)nn(-c4ccc(Cl)cc4)c3=O)ccc12
[1]
  CC50: > 1000 nM
[2]
  growth at 10 µM: 23%
[3]
  growth at 100 µM: 25%
[4]
  growth at 100 µM: 9%
[5]
  GI50: 4530 nM
  TGI: > 1000 nM
[5]; [31]
  CC50: > 1000 nM
[6]
  growth at 100 µM: 24%
[7]
  growth at 10 µM: 35%
[8]
  growth at 0.01 µM: 105%
[9]
  growth at 1 µM: 89%
[10]
  growth at 0.01 µM: 100%
[11]
  growth at 0.01 µM: 104%
[12]
  growth at 0.01 µM: 94%
[13]
  growth at 1 µM: 80%
[14]
  growth at 10 µM: 28%
[15]
  inhibition of growth at 10 µM: 84.2%
[16]
  growth at 0.01 µM: 87%
[17]
  growth at 1 µM: 87%
[18]
  growth at 100 µM: -29%
[19]
  GI50: 2690 nM
  TGI: 5760 nM
[19]; [31]
  CC50: > 1000 nM
[20]
  growth at 10 µM: 51%
[21]
  growth at 10 µM: 39%
[22]
  growth at 0.01 µM: 94%
[23]
  inhibition of growth at 10 µM: 72.7%
[24]
  growth at 0.1 µM: 76%
[25]
  inhibition of growth at 10 µM: 41.3%
[26]
  inhibition of growth at 10 µM: 49.9%
[27]
  GI50: 2760 nM
  TGI: 3000 nM
[27]; [31]
  CC50: > 1000 nM
[28]
  growth at 100 µM: 10%
[29]
  growth at 10 µM: 20%
[30]
  growth at 0.01 µM: 96%
